The record followed here is ChEMBL document CHEMBL1938242, “In vivo evaluation of oral anti-tumoral effect of 3,4-dihydroquinazoline derivative on solid tumor” (Bioorg Med Chem Lett, 2012).

Series [1] deals with A549. The experiment in a line: Antitumor activity against human A549 cells xenografted in athymic nu/nu BALB/c mouse assessed as decrease in tumor volume at 10 mg/kg, ip administered twice per week for consecutive 39 days (reference value: 224.40 +/- 60.34 mm3). Type of series: functional. As to conditions: route intraperitoneal. For orientation: A xenograft is tissue or cells of one species grown in another, often human tumour cells in immunodeficient mice.

Series [2] concerns A549. The experiment in a line: Antitumor activity against human A549 cells xenografted in athymic nu/nu BALB/c mouse assessed as decrease in tumor weight at 10 mg/kg, ip administered twice per week for consecutive 39 days (reference value: 0.358 +/- 0.052 g). Type of series: functional. As to conditions: route intraperitoneal. The method in brief: (§1)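 A549 s.c. flank xenografts (5 × 10⁶ cells) in BALB/c nu/nu mice, n = 5. From day 8, given 10 mg/kg ip in ethanol:Cremophor EL:water 1:1:18, twice weekly for 39 days. Excised tumors weighed at the end. Inhibition % = 100 × (C − T)/C using mean tumor weights versus vehicle. Mean ± SE.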

For series [3], the system named is A549. In words: Antitumor activity against human A549 cells xenografted in athymic nu/nu BALB/c mouse assessed as tumor growth inhibition at 10 mg/kg, ip administered twice per week for consecutive 39 days. Type of series: functional. The conditions noted are these: 936 h, route intraperitoneal, read-out: GI. The procedure, abridged:
as §1

In series [4] the test system is Mus musculus. The experiment in a line: Toxicity in athymic nu/nu BALB/c mouse bearing human A549 cells assessed as change in total body weight at 10 mg/kg, ip administered twice per week for consecutive 39 days. Further details: dose 10 mg/kg, route intraperitoneal. Type of series: organism-based. As to conditions: in vivo, 936 h. The procedure, abridged: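 Mice bearing A549 s.c. flank xenografts, n = 5 per group, given 10 mg/kg ip in ethanol:Cremophor EL:water 1:1:18, twice weekly over 39 days starting day 8. Total body weights tracked through the study and compared with vehicle control. Mean ± SE.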

Series [5] relates to Mus musculus. In words: Antinociceptive activity in po dosed mouse assessed as time of latency at 100 mg/kg, po administered 1 hr before hot plate test. Type of series: functional, organism-based. Set-up: dose 100 mg/kg. On the technique in general: Thermal pain tests record how soon the animal reacts.
For series [6], the target named is Voltage-dependent N-type calcium channel subunit alpha-1B (Homo sapiens, UniProt Q00975). In words: Inhibition of N-type calcium channel alpha 1 B.
The subject of series [7] is A549. The experiment in a line: Antitumor activity against human A549 cells xenografted in po dosed athymic nu/nu BALB/c mouse assessed as decrease in tumor volume administered 5 times weekly for consecutive 39 days. It counts as functional, organism-based. The procedure, abridged:
(§2)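 A549 cells (5 × 10⁶) injected s.c. into the left flank of BALB/c nu/nu mice, n = 5 per group. At day 8 (nodules ca. 3 mm³), oral dosing at 1 or 5 mg/kg in ethanol:Cremophor EL:water 1:1:18, five times weekly for 39 days. Caliper measurement weekly; volume from length, width and height. Mean ± SE; Dunnett's test versus vehicle.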

For series [8], the system named is A549. In words: Antitumor activity against human A549 cells xenografted in athymic nu/nu BALB/c mouse assessed as decrease in tumor volume at 1 mg/kg, po administered 5 times weekly for consecutive 39 days (reference value: 224.40 +/- 60.34 mm3). It counts as functional. The method in brief:
as §2

Series [9] has as its system A549. The experiment in a line: Antitumor activity against human A549 cells xenografted in athymic nu/nu BALB/c mouse assessed as decrease in tumor volume at 5 mg/kg, po administered 5 times weekly for consecutive 39 days (reference value: 224.40 +/- 60.34 mm3). It counts as functional. The procedure, abridged: as §2
The test system of series [10] is A549. In words: Antitumor activity against human A549 cells xenografted in athymic nu/nu BALB/c mouse assessed as decrease in tumor volume at 5 mg/kg, po administered 5 times weekly for consecutive 39 days relative to paclitaxel. It counts as functional. The procedure, abridged: as §2
The test system of series [11] is A549. In words: Antitumor activity against human A549 cells xenografted in athymic nu/nu BALB/c mouse assessed as decrease in tumor weight at 1 mg/kg, po administered 5 times weekly for consecutive 39 days (reference value: 0.358 +/- 0.052 g). It counts as functional.
The test system of series [12] is A549. The experiment in a line: Antitumor activity against human A549 cells xenografted in athymic nu/nu BALB/c mouse assessed as decrease in tumor weight at 5 mg/kg, po administered 5 times weekly for consecutive 39 days (reference value: 0.358 +/- 0.052 g). It counts as functional.
The test system of series [13] is A549. The experiment in a line: Antitumor activity against human A549 cells xenografted in athymic nu/nu BALB/c mouse assessed as tumor growth inhibition at 1 mg/kg, po administered 5 times weekly for consecutive 39 days. The conditions noted are these: A549, 936 h, read-out: GI. Type of series: functional.
Series [14] relates to A549. The experiment in a line: Antitumor activity against human A549 cells xenografted in athymic nu/nu BALB/c mouse assessed as tumor growth inhibition at 5 mg/kg, po administered 5 times weekly for consecutive 39 days. As to conditions: A549, 936 h, read-out: GI. It counts as functional.
Series [15] has as its system Mus musculus. In words: Toxicity in athymic nu/nu BALB/c mouse bearing human A549 cells assessed as change in total body weight at 1 to 5 mg/kg, po administered 5 times weekly for consecutive 39 days. Type of series: organism-based. Further details: dose 1-5 mg/kg, route oral. The conditions noted are these: in vivo, 936 h. The method in brief:
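A549 cells (5 × 10⁶ cells/mL) were injected s.c. into the left flank of BALB/c nu/nu nude mice. After 8 days, once nodules were visible (ca. 3 mm³), mice got oral doses in ethanol:Cremophor EL:distilled water (1:1:18) five times per week for 39 days, with vehicle-only controls (n = 5/group). Total body weights were followed over the period (mean ± SE; Dunnett's test versus control).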

For series [16], the system named is Mus musculus. In words: Antinociceptive activity in po dosed mouse assessed as inhibition of acetic acid-induced writhing measured every 5 mins for 20 mins pretreated 1 hr before acetic acid challenge. Type of series: functional, organism-based. The procedure, abridged: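 Mice (n = 7 per group) given 10 or 50 mg/kg orally; 1 h later injected ip with 0.7% (v/v) acetic acid, 10 mL/kg. After a 5-min delay, writhes counted for 20 min. Comparison with vehicle controls by Dunnett's test; mean ± S.D.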
In general terms: Writhing tests count abdominal constrictions after an irritant is injected.

Series [17] relates to Mus musculus. In words: Antinociceptive activity in po dosed mouse assessed as time of latency at 10 or 50 mg/kg, po administered 1 hr before hot plate test. It counts as functional, organism-based. Further details: dose 50 mg/kg. The method in brief:
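Mice (n = 10 per group) given 10 or 50 mg/kg orally; 1 h later placed on a hot plate at 55 ± 0.5 °C. Latency recorded at 0 and 30 min. Comparison with vehicle control by Dunnett's test; mean ± S.D.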

Series [18] has as its system Mus musculus. In words: Toxicity in athymic nu/nu BALB/c mouse bearing human A549 cells assessed as decrease in body weight at 5 mg/kg, po administered 5 times weekly for consecutive 39 days measured on day 19 to 22 post dosing. As to conditions: in vivo, 936 h.

Calls of active or inactive are those of the source. The rule behind the calls is not given here.

By IC50 is commonly meant the concentration that gives 50% inhibition.

Voltage-dependent N-type calcium channel subunit alpha-1B, sequence (Q00975 whole entry): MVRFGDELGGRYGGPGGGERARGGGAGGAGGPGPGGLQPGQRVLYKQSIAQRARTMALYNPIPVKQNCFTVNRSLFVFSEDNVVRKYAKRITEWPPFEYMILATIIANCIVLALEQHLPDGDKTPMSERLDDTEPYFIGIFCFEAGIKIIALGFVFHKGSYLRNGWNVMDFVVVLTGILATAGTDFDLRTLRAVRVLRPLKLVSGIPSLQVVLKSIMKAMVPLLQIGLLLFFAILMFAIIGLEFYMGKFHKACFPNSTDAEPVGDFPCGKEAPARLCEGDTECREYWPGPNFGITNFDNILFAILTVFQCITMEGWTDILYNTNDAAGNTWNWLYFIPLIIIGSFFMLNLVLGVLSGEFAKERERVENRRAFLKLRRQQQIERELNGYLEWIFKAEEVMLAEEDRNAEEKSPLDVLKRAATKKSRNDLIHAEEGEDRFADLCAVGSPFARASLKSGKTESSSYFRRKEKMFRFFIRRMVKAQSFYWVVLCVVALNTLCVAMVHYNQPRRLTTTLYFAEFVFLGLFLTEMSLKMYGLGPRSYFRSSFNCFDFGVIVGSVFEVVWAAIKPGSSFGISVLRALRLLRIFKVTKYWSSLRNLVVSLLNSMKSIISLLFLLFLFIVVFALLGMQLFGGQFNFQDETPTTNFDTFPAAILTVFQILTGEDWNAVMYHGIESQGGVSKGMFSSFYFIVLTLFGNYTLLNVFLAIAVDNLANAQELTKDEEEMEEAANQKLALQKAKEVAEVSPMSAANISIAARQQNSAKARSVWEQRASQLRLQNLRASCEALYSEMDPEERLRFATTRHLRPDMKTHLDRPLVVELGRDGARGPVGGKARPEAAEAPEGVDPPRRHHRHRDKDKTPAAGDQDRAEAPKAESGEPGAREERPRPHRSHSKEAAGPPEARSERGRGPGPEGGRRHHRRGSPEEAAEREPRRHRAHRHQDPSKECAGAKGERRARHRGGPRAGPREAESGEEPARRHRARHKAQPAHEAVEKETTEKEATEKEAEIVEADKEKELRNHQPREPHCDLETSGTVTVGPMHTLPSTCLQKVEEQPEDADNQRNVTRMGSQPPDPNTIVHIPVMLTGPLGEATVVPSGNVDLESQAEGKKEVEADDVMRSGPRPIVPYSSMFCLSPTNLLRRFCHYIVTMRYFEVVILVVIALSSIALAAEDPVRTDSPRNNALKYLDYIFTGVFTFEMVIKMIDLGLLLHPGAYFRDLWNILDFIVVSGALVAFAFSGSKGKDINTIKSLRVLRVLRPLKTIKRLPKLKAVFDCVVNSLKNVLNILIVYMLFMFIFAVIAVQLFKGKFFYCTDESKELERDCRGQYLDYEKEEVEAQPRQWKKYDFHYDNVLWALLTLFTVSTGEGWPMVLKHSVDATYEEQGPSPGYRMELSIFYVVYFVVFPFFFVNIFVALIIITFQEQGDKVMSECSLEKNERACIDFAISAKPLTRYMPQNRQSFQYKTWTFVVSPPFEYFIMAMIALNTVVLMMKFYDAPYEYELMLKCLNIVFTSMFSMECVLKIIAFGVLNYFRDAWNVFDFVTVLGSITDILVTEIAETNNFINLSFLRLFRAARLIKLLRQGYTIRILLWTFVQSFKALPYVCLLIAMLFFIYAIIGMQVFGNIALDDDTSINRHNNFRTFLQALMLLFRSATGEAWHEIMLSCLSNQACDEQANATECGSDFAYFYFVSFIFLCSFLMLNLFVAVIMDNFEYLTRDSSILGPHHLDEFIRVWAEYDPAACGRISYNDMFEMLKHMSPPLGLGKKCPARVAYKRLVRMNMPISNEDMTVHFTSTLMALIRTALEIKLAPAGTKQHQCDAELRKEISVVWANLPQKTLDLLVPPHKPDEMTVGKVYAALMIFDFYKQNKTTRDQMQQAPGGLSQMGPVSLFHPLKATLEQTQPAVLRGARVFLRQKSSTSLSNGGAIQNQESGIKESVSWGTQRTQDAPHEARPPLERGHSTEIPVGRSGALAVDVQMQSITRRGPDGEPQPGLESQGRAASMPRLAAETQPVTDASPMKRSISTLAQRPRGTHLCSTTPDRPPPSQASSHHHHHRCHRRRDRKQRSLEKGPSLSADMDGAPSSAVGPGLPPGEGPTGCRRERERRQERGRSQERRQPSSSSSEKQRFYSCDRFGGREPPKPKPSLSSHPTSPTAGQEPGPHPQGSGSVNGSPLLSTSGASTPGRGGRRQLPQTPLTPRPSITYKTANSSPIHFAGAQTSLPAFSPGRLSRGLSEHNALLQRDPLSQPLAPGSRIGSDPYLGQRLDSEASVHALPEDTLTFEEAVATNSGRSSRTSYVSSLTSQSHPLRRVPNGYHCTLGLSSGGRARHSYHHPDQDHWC

Regarding `CC(=O)O[C@H]1C(=O)[C@@]2(C)[C@H]([C@H](OC(=O)c3ccccc3)[C@]3(O)C[C@H](OC(=O)[C@H](O)[C@@H](NC(=O)c4ccccc4)c4ccccc4)C(C)=C1C3(C)C)[C@]1(OC(C)=O)CO[C@@H]1C[C@@H]2O` [PACLITAXEL], the Activity in series [1] is recorded as 22.9 mm3; in [2], 0.17 g; in series [4], “Non-toxic”. For the same compound, the inhibition in vivo at 10 mg/kg in series [3] stood at 53%.

Take `CC(C)Cc1ccc(C(C)C(=O)O)cc1` (stereo not drawn): the outcome in series [5] was Active.

Take `CN(C)CCCCCN(C)C1=Nc2ccccc2C(CC(=O)NCc2ccccc2)N1c1ccc(-c2ccccc2)cc1.Cl.Cl` (stereo not drawn): the IC50 in series [6] was determined as 4.9 µM. For the same compound, the Activity entry is “Dose-dependent effect” in series [7]; 27.05 mm3 in [8]; 7.9 mm3 in series [9]; 0.142 g in series [11]; 0.12 g in [12]; “Non-toxic” in series [15]. For the same compound, the Activity result in [16] was “Dose-dependent effect”; in [18], “Toxic”. For the same compound, in [10], the “fold change (FC)” value is 3. For the same compound, the inhibition in vivo at 1 mg/kg in series [13] is 60%. In series [14], the inhibition in vivo at 5 mg/kg was 67%. Further, the result in series [17] was inactive.
